Test system: MS2 coat protein
Assay: apparent Kd, MS2 coat protein; higher = weaker binding; RNA-MaP array; FMN 200 µM where present
How it was run: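 The apparent Kd is the median of filtered binding-curve fits, one per cluster, to green signal normalised to red-channel RNA signal and control-cluster median Fmax. The clusters were on Illumina sequencing chips, and stalled E. coli RNA polymerase had transcribed the designs on them. Titration used SNAP-549-labelled MS2 coat protein from 0.7 or 1.5 nM, doubling to 3 µM, without and then with constant ligand, in 100 mM Tris-HCl pH 7.5, 80 mM KCl, 4 mM MgCl2, BSA, DTT, yeast tRNA and Tween-20.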

[1] = designed as: OFF switch for flavin mononucleotide, no ligand
[2] = ligand present: flavin mononucleotide, designed as: OFF switch for flavin mononucleotide
[3] = designed as: ON switch for flavin mononucleotide, no ligand
[4] = ligand present: flavin mononucleotide, designed as: ON switch for flavin mononucleotide

Sequence | apparent Kd [1] | apparent Kd [2] | apparent Kd [3] | apparent Kd [4]
ACUUACUGAGGAUAUACAUAGAUUUACAUGAGGAUCACCCAUGUUCCUCUAUGUAUAAAUGUAGAAGGCAGAAGUG | 22.4 nM | 120 nM |  | 
AGUACUCAAAGAGUACCAAUACGAACAUGAGGAUCACCCAUGUAGGAUAUGCUACUCAAAGAGUAGCAGAAGGACAUGUGCCUA | 18.2 nM | 82.3 nM |  | 
GUUCGUUUGAUAGGAUAUCGCUAUACAUGAGGAUCACCCAUGUUUACCACGCUGGUUUUUCGUACCGAGAAGGAUUCUGAUGAU |  |  | 40.2 nM | 36.2 nM
UUACUCAUGUAAGGAUAUGCAGCUGAAACGGCUGCAGAAGGUACUAUAAUACAUGAGGAUCACCCAUGUAAAAUAAAUAAAGUU |  |  | 24.1 nM | 14.6 nM
UGUGCCUCGAGAGGAUAUAACAUGAGGAUCACCCAUGUAACAGAGGUGGAAACACCUCUGAAAUGUUAGAAGGCUCGAGGCACA | 46.6 nM | 57 nM |  | 
GUUAGUUAAGGAUAUACAGGGAGCUGCGGCGUCUCGCCGCAACAUGAGGAUCACCCAUGUAGAAGGUGACCUUU | 529 nM | 406 nM |  | 
GAUGAGGUAGGAUAUACGAUAAUAUAGGGUAGAUAUAUAACACAUGAGGAUCACCCAUGUAGAAGGACCAGUAG | 33.5 nM | 73.4 nM |  | 
GUUUUAUAAGAGAAGGAGGACUUCAUGAGGAUCACCCAUGUGUUAGUACUUAGGAUAUUUGAUAACAUGAGGAUCACCCAUGUC |  |  | 27.6 nM | 27.7 nM
GUAGAGUAAGGAUAUACUGAAUAGGAUAGAAUGGUUAGAAAGUAGAAGGUACAUGAGGAUCACCCAUGUAAUGU | 20.3 nM | 19.7 nM |  | 
CAGGUAGACUGAGGAUAUACAAUAAGACCUAGUCUAUCUAGGUCACUCACAUGAGGAUCACCCAUGUAGAAGGCAGUCUGCCUG | 21.8 nM | 79.7 nM |  | 
AUAUCCUAGAUAGGAUAUACUGAGGUUGAAUGGGUAGAAGGAUCGUUAGGGUGGACUACAUGAGGAUCACCCAUGUUGUUUAUU |  |  | 213 nM | 208 nM
UAUAUAUAGUAAGGAUAUGUAAUUAUUUUAUAAACAGAAGGUACUGACAUGAGGAUCACCCAUGUUUUAGUGUGGGCAUGUAGA | 87.7 nM | 139 nM |  | 
GUAACGCUUGACAUGAGGAUCACCCAUGUUAGAUUGUUAUGUCAGGAUAUAGUCUAGAAACUAGACUAGAAGGGAUAUGUUACU |  |  | 69.6 nM | 29.4 nM
GCACGAGACUAAGGAUAUGGAGUGUCAACAUAAAACAUGAGGAUCACCCAUGUAAAGAGUACGAUUCAGAAGGUAGAGACGUGC |  |  | 41 nM | 23.6 nM
AUGUUAUUCUGAGGAUAUUGUUUAUUCUUCUCACAUGAGGAUCACCCAUGUUUCCGUGUUUACCGCAAGAAGGCAGUUUUGUUU | 29.9 nM | 27.5 nM |  | 
GCAUCGUCGACUGAUAAUGAGCCUAGAAGGCGGACAUGAGGAUCACCCAUGUCUGAUCCUCGGCCCGAGGAUAUAGGUUAAUGA | 12.1 nM | 8.65 nM |  | 
AAUUAUUUAUGAGGAUAUUGUGGUGAAACACCACAAGAAGGCAUGAUACACAUGAGGAUCACCCAUGUGAGCCUGAUGCUUAUG | 16.7 nM | 20.1 nM |  | 
CCUCUGUAAGGAUAUACGGAGACGGCUGGAAUCAGUGGAAAGUAGAAGGUACAUGAGGAUCACCCAUGUGAGAC | 21.1 nM | 66.2 nM |  | 
GGCUGGCAGCUAGGAUAUGGGCGGUCACAUGAGGAUCACCCAUGUCAACAUCAAAACCAGAUUAACCAGAAGGAGCUGCGGGCU |  |  | 51.8 nM | 796 nM
GGAUGACAAAGUCAUCCAAUACGAACAUGAGGAUCACCCAUGUAGGAUAUGCUACUCAAAGAGUAGCAGAAGGACAUGUGUCUU | 30 nM | 143 nM |  | 
GUCGGAAACGACAAUGAUAGGACUGAGGAUAUACGUAUAAAUAUCCUCACAUGAGGAUCACCCAUGUAGAAGGCAGUCCUAUCU | 13.2 nM | 167 nM |  | 
UUAACAUGAGGAUCACCCAUGUAUAGAUUGUUUAUUAGAAGUGAGGAUAUAUAUAAAAUUAGGUAGUAGAAGGCACUGGGUUUU |  |  | 30.5 nM | 31.9 nM
AAAAUACAUGAGGAUCACCCAUGUCAGGAUAUUCCUGCAGCCUUGAAUAUGGGCUGGUGAAGAAGGGACGGUGA | 40.1 nM | 105 nM |  | 
UGAGCCUCGUGAGGAUAUACAUGAGGAUCACCCAUGUAAUAAGAUCAACGGAGGAAACUCCGAAUGUAGAAGGCACGAGGCUCA | 40.9 nM | 393 nM |  | 
GUAUCUUACCGAGGAUAUUUACGAUUAGUGUAGACAUGAGGAUCACCCAUGUGGCCUUAGUCACGGGAGAAGGCGGUUUGAUAC |  |  | 233 nM | 59 nM
CCAUCGAGUGUGAGGAUAUGCUGGUCCAUAGAUCAGCAGAAGGCACAUGAGGAUCACCCAUGUGGAGACGGUGG | 41.7 nM | 332 nM |  | 
GUGGCUAGUGCAGGAUAUUAGCGCGUGUAGUGUUGAGAAGGGCACAUGAGGAUCACCCAUGUGAUCAAUCACUGUUAAGGUCGC | 12.7 nM | 25.3 nM |  | 
UGCGAACAGGCUAACAUGAGGAUCACCCAUGUGGACUCAUGGUAGGAUAUCGGGAAGGAGGAAACCGAGAAGGGCCGGUGAGCC |  |  | 848 nM | 372 nM
